Tests used:
GABA transporter 2 = biological target: T1, GABA transporter 2 (Mus musculus, UniProt P31651); assay: Inhibition of [3H]GABA uptake at mouse GAT2 expressed in HEK293 cells after 3 mins by scintillation counting analysis; assay type: cell-based
T1 sequence (P31651 whole entry): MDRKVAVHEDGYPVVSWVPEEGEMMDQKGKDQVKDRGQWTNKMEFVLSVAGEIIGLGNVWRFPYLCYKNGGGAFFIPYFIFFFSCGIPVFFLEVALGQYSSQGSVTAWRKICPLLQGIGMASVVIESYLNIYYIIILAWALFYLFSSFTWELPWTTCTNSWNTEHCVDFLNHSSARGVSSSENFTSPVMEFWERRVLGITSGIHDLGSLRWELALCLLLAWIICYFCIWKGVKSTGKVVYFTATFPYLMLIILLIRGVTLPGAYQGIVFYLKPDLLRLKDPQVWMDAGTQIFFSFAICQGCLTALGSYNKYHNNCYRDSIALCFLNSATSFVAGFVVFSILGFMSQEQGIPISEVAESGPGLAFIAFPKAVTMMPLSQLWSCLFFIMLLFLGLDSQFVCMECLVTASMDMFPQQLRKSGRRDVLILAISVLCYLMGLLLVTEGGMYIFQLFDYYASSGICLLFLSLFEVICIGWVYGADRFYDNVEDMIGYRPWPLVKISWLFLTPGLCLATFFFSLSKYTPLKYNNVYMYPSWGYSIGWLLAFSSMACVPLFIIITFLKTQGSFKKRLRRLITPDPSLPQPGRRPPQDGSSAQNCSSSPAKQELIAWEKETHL
How it was run: (§1)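 Uptake measured in primary mouse cortical astrocyte or neuron cultures, or in cells stably overexpressing the respective recombinant mGAT. Cells were incubated at 37 °C in phosphate-buffered saline with [3H]GABA (1 μCi/mL), 1 μM GABA and increasing inhibitor concentrations. After 3 min, uptake was stopped by automated washing. Cells were solubilized in scintillant, radioactivity was counted, and inhibition curves were analyzed.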

[1] = biological target: Sodium- and chloride-dependent GABA transporter 1 (Mus musculus, UniProt P31648); assay: Inhibition of [3H]GABA uptake at mouse GAT1 expressed in HEK293 cells after 3 mins by scintillation counting analysis; assay type: cell-based; how it was run: as §1
GABA transporter 4 = biological target: T2, GABA transporter 4 (Mus musculus, UniProt P31650); assay: Inhibition of [3H]GABA uptake at mouse GAT4 expressed in HEK293 cells after 3 mins by scintillation counting analysis; assay type: cell-based; how it was run: as §1
T2 sequence (P31650 whole entry): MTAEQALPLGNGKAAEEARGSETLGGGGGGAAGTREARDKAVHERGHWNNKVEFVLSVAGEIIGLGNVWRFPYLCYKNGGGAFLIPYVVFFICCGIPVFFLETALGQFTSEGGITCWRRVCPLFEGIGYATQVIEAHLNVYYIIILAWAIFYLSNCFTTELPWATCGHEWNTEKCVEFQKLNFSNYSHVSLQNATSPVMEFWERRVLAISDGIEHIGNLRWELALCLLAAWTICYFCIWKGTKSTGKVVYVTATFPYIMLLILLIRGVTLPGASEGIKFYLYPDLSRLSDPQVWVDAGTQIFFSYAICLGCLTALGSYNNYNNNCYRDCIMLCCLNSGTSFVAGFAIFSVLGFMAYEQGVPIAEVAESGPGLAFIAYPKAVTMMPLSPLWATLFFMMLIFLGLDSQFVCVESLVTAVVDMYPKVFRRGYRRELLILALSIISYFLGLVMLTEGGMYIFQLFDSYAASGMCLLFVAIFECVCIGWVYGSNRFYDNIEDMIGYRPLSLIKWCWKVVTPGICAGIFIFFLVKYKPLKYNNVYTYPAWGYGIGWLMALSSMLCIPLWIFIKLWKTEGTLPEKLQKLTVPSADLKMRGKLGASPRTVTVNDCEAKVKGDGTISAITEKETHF

GABA transporter 3 = biological target: T3, GABA transporter 3 (Mus musculus, UniProt P31649); assay: Inhibition of [3H]GABA uptake at mouse GAT3 expressed in HEK293 cells after 3 mins by scintillation counting analysis; assay type: cell-based; how it was run: as §1
T3 sequence (P31649 whole entry): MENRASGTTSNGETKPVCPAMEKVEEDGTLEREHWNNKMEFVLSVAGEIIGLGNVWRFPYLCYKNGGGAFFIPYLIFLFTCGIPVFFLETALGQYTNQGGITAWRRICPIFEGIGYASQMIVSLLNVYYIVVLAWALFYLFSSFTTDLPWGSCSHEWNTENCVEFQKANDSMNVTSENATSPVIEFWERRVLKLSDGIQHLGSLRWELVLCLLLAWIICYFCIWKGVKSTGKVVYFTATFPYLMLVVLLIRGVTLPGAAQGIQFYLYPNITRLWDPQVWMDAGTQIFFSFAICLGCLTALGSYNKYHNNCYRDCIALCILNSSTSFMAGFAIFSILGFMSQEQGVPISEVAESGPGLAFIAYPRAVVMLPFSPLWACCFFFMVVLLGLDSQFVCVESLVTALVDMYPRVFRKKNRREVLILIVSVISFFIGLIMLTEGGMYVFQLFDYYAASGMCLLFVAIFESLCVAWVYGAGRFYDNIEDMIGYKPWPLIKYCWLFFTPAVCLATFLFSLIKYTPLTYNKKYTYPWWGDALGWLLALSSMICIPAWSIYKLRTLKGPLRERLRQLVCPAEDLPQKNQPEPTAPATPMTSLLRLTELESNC

[2] = biological target: GABA transporter (Mus musculus); assay: Inhibition of [3H]GABA uptake in mouse astrocytes after 3 mins by scintillation counting analysis
[3] = biological target: GABA transporter (Mus musculus); assay: Inhibition of [3H]GABA uptake in mouse neurons after 3 mins by scintillation counting analysis
Mus musculus [4] = assay: Anticonvulsant activity in ip dosed audiogenic seizure susceptible Frings mouse model after 60 mins; assay type: functional; conditions: 1 h
Mus musculus [5] = assay: Anticonvulsant activity in ip dosed audiogenic seizure susceptible Frings mouse model after 15 mins; assay type: functional

SMILES	IC50 [1]	IC50 (GABA transporter 4; read-out: IC50)	IC50 (GABA transporter 3; read-out: IC50)	IC50 (GABA transporter 4; read-out: pIC50 (converted))	IC50 (GABA transporter 2)	IC50 (GABA transporter 3; read-out: pIC50 (converted))	IC50 [2]	IC50 [3]	ED50 (Mus musculus [4])	ED50 (Mus musculus [5])
Cc1ccsc1C(=CCCN(C)[C@H]1CCCC[C@@H]1C(=O)O)c1sccc1C (relative stereo)	273 µM	> 300 µM	> 300 µM		36 µM					
Cc1ccsc1C(=CCCN(C)C1C2C=CC(C2)C1C(=O)O)c1sccc1C (centres undefined)	40 µM	> 300 µM	> 300 µM		144 µM					
Cc1ccsc1C(=CCCN(C)[C@@H]1CCCC[C@@H]1C(=O)O)c1sccc1C (relative stereo)	> 300 µM	> 300 µM	281 µM		50 µM	3550 µM				
CNC1CCCC=C1C(=O)O (centres undefined)	423 µM	> 1000 µM	> 1000 µM							
CN[C@H]1CCCC[C@H]1C(=O)O (relative stereo)	> 3000 µM	> 3000 µM	> 3000 µM		> 3000 µM		> 300 µM	> 300 µM		
CNC1CCCc2onc(O)c21 (centres undefined)	450 µM	> 3000 µM	> 3000 µM		> 3000 µM		48 µM	405 µM		
CN[C@@H]1CCCC[C@H]1C(=O)O (relative stereo)	> 3000 µM	> 3000 µM	> 3000 µM		> 3000 µM		> 300 µM	> 300 µM		
Cc1ccsc1C(=CCCN(C)C1CCCC=C1C(=O)O)c1sccc1C (centres undefined)	307 µM	286 µM	> 300 µM	3470 µM	45 µM					20.4 mg/kg

Second part, led by results:

IC50 [1]	IC50 (GABA transporter 4; read-out: IC50)	IC50 (GABA transporter 3; read-out: IC50)	IC50 (GABA transporter 4; read-out: pIC50 (converted))	SMILES	IC50 (GABA transporter 2)	IC50 (GABA transporter 3; read-out: pIC50 (converted))	IC50 [2]	IC50 [3]	ED50 (Mus musculus [4])	ED50 (Mus musculus [5])
17 µM	> 300 µM	> 300 µM		Cc1ccsc1C(=CCCN(C)C1CCC=C1C(=O)O)c1sccc1C (centres undefined)	50 µM					
> 500 µM	> 500 µM	> 500 µM		CNC1C2C=CC(C2)C1C(=O)O (centres undefined)						
0.8 µM	800 µM	> 300 µM		Cc1ccsc1C(=CCCN1CCC[C@@H](C(=O)O)C1)c1sccc1C [TIAGABINE]					1.1 mg/kg	
7 µM	> 300 µM	> 300 µM		Cc1ccsc1C(=CCCN(C)C1CCCc2o[nH]c(=O)c21)c1sccc1C (centres undefined)						
